Laboratory results reported in ChEMBL document CHEMBL1221342, “Synthesis and in vitro antitumor activity of new 4,5-dihydropyrazole derivatives” (Bioorg Med Chem, 2010).

How the values were obtained:
[1] = test system: HCT-15; experiment: Growth inhibition of human HCT15 cells after 48 hrs by SRB assay; assay type: functional; details: HCT-15, 48 h
Outline: (§1)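 NCI 60-cell-line screen. Cells grown in RPMI1640 with 5% fetal calf serum and 2 mM L-glutamine, with inoculum density set by cell line. Preincubated 24 h, then given compound in DMSO at 10^-4 to 10^-8 M (five 10-fold steps) for 48 h continuous exposure. Growth measured by SRB protein assay. GI50, TGI and LC50 reported as –log molar.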

[2] = test system: A498; experiment: Growth inhibition of human A498 cells after 48 hrs by SRB assay; assay type: functional; details: A498, 48 h; outline: as §1
[3] = test system: IGROV-1; experiment: Growth inhibition of human IGROV1 cells after 48 hrs by SRB assay; assay type: functional; details: IGROV-1, 48 h; outline: as §1
[4] = test system: MCF7; experiment: Growth inhibition of human MCF7 cells after 48 hrs by SRB assay; assay type: functional; details: MCF7, 48 h; outline: as §1
[5] = test system: NCI-H460; experiment: Growth inhibition of human NCI-H460 cells after 48 hrs by SRB assay; assay type: functional; details: NCI-H460, 48 h; outline: as §1
[6] = test system: TK-10; experiment: Growth inhibition of human TK10 cells after 48 hrs by SRB assay; assay type: functional; details: TK-10, 48 h; outline: as §1
[7] = test system: Malme-3M; experiment: Growth inhibition of human MALME-3M cells after 48 hrs by SRB assay; assay type: functional; details: read-out: pTGI (converted); outline: as §1
[8] = test system: T47D; experiment: Growth inhibition of human T47D cells after 48 hrs by SRB assay; assay type: functional; details: read-out: pTGI (converted); outline: as §1
[9] = test system: NCI-H460; experiment: Cytotoxicity against human NCI-H460 cells after 72 hrs by SRB assay; assay type: functional, cell-based; details: NCI-H460, 72 h
Outline: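 NCI-H460 (ATCC) cells seeded in 96-well plates in growth medium. Scalar drug concentrations added 24 h after plating, then 72 h exposure. Surviving cells stained with sulforhodamine B, OD read at 570 nm. IC50 (50% growth inhibition) fitted from dose–response curves. Mean ± SE of at least three independent experiments.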

[10] = test system: SNB-75; experiment: Growth inhibition of human SNB75 cells after 48 hrs by SRB assay; assay type: functional; details: SNB-75, 48 h; outline: as §1
[11] = test system: KM12; experiment: Growth inhibition of human KM12 cells after 48 hrs by SRB assay; assay type: functional; details: KM12, 48 h; outline: as §1
[12] = test system: MDA-MB-468; experiment: Growth inhibition of human MDA-MB-468 cells after 48 hrs by SRB assay; assay type: functional; details: MDA-MB-468, 48 h; outline: as §1
[13] = test system: SF-295; experiment: Growth inhibition of human SF295 cells after 48 hrs by SRB assay; assay type: functional; details: SF-295, 48 h; outline: as §1
[14] = test system: UO-31; experiment: Growth inhibition of human UO31 cells after 48 hrs by SRB assay; assay type: functional; details: UO-31, 48 h; outline: as §1
[15] = test system: DU-145; experiment: Growth inhibition of human DU145 cells after 48 hrs by SRB assay; assay type: functional; details: DU-145, 48 h; outline: as §1
[16] = test system: SW-620; experiment: Growth inhibition of human SW620 cells after 48 hrs by SRB assay; assay type: functional; details: SW-620, 48 h; outline: as §1
[17] = test system: NCI-H522; experiment: Growth inhibition of human NCI-H522 cells after 48 hrs by SRB assay; assay type: functional; details: NCI-H522, 48 h; outline: as §1
[18] = test system: K562; experiment: Growth inhibition of human K562 cells after 48 hrs by SRB assay; assay type: functional; details: K562, 48 h; outline: as §1
[19] = test system: NCI-H322M; experiment: Growth inhibition of human NCI-H322M cells after 48 hrs by SRB assay; assay type: functional; outline: as §1
[20] = test system: HCT-116; experiment: Growth inhibition of human HCT116 cells after 48 hrs by SRB assay; assay type: functional; details: HCT-116, 48 h; outline: as §1
[21] = test system: M14; experiment: Growth inhibition of human M14 cells after 48 hrs by SRB assay; assay type: functional; details: M14, 48 h; outline: as §1
[22] = Growth inhibition of human […] cells after 48 hrs by SRB assay; assay type: functional; outline: as §1
[23] = test system: OVCAR-4; experiment: Growth inhibition of human OVCAR4 cells after 48 hrs by SRB assay; assay type: functional; details: OVCAR-4, 48 h; outline: as §1
[24] = test system: HOP-62; experiment: Growth inhibition of human HOP62 cells after 48 hrs by SRB assay; assay type: functional; details: HOP-62, 48 h; outline: as §1
[25] = test system: SF-268; experiment: Growth inhibition of human SF268 cells after 48 hrs by SRB assay; assay type: functional; details: SF-268, 48 h; outline: as §1
[26] = test system: PC-3; experiment: Growth inhibition of human PC3 cells after 48 hrs by SRB assay; assay type: functional; details: PC-3, 48 h; outline: as §1
[27] = test system: RXF 393; experiment: Growth inhibition of human RXF393 cells after 48 hrs by SRB assay; assay type: functional; details: RXF 393, 48 h; outline: as §1
[28] = test system: HL-60(TB); experiment: Growth inhibition of human HL-60(TB) cells after 48 hrs by SRB assay; assay type: functional; details: HL-60, 48 h
Outline: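 NCI 60-cell-line screen: cells grown in RPMI1640 with 5% fetal calf serum and 2 mM L-glutamine, preincubated 24 h, then exposed to compound in DMSO at five concentrations (10^-4 to 10^-8 M) for 48 h continuous exposure. Growth estimated by sulforhodamine B protein assay; reported as pGI50 (-log molar concentration inhibiting net cell growth by 50%).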

[29] = test system: U-251; experiment: Growth inhibition of human U251 cells after 48 hrs by SRB assay; assay type: functional; details: U-251, 48 h; outline: as §1
[30] = test system: HCC 2998; experiment: Growth inhibition of human HCC2998 cells after 48 hrs by SRB assay; assay type: functional; details: HCC 2998, 48 h; outline: as §1
[31] = test system: SK-MEL-5; experiment: Growth inhibition of human SK-MEL-5 cells after 48 hrs by SRB assay; assay type: functional; details: SK-MEL-5, 48 h; outline: as §1
[32] = test system: CCRF-CEM; experiment: Growth inhibition of human CCRF-CEM cells after 48 hrs by SRB assay; assay type: functional; outline: as §1
[33] = test system: BT-549; experiment: Growth inhibition of human BT549 cells after 48 hrs by SRB assay; assay type: functional; details: BT-549, 48 h, read-out: pTGI (converted); outline: as §1
[34] = test system: SR; experiment: Growth inhibition of human SR cells after 48 hrs by SRB assay; assay type: functional; outline: as §1

COc1cc(C2CC(c3cccc(Br)c3)=NN2C(C)=O)cc(OC)c1OC (stereo not drawn)
GI50 [1]: 316 nM | TGI ([1]; read-out: pTGI (converted)): 31600 nM | GI50 [2]: 398 nM | TGI ([2]; read-out: pTGI (converted)): 3980 nM | GI50 [3]: 2000 nM | TGI ([3]; read-out: pTGI (converted)): > 100000 nM | GI50 [4]: 158 nM | TGI ([4]; read-out: pTGI (converted)): 15800 nM | GI50 [5]: 316 nM | TGI ([5]; read-out: pTGI (converted)): 12600 nM | GI50 [6]: 12600 nM | TGI ([6]; read-out: pTGI (converted)): 63100 nM | TGI [7]: 50100 nM | TGI [8]: 39800 nM | IC50 [9]: 350 nM | GI50 [10]: 398 nM | TGI ([10]; read-out: pTGI (converted)): > 100000 nM | GI50 [11]: 316 nM | TGI ([11]; read-out: pTGI (converted)): 20000 nM | GI50 [12]: 200 nM | TGI ([12]; read-out: pTGI (converted)): > 100000 nM | GI50 [13]: 200 nM | TGI ([13]; read-out: pTGI (converted)): 12600 nM | GI50 [14]: 12600 nM | TGI ([14]; read-out: pTGI (converted)): > 100000 nM | GI50 [15]: 398 nM | TGI ([15]; read-out: pTGI (converted)): 12600 nM | GI50 [16]: 316 nM | TGI ([16]; read-out: pTGI (converted)): > 100000 nM | GI50 [17]: 398 nM | GI50 [18]: 126 nM | TGI ([18]; read-out: pTGI (converted)): 12600 nM | GI50 [19]: 501 nM | TGI ([19]; read-out: pTGI (converted)): > 100000 nM | GI50 [20]: 501 nM | TGI ([20]; read-out: pTGI (converted)): > 100000 nM | GI50 [21]: 631 nM | TGI ([21]; read-out: pTGI (converted)): 63100 nM | GI50 [22]: 158 nM | TGI ([22]; read-out: pTGI (converted)): 631 nM | GI50 [23]: 631 nM | TGI ([23]; read-out: pTGI (converted)): > 100000 nM | GI50 [24]: 1000 nM | TGI ([24]; read-out: pTGI (converted)): 79400 nM | GI50 [25]: 1000 nM | TGI ([25]; read-out: pTGI (converted)): 79400 nM | GI50 [26]: 200 nM | TGI ([26]; read-out: pTGI (converted)): 31600 nM | GI50 [27]: 251 nM | TGI ([27]; read-out: pTGI (converted)): 1000 nM | GI50 [28]: 251 nM | TGI ([28]; read-out: pTGI (converted)): 501 nM | GI50 [29]: 501 nM | TGI ([29]; read-out: pTGI (converted)): 31600 nM | GI50 [30]: 1580 nM | TGI ([30]; read-out: pTGI (converted)): 25100 nM | GI50 [31]: 251 nM | TGI ([31]; read-out: pTGI (converted)): 12600 nM | GI50 [32]: 316 nM | TGI ([32]; read-out: pTGI (converted)): 2000 nM | TGI [33]: 39800 nM | GI50 [34]: 39.8 nM | TGI ([34]; read-out: pTGI (converted)): > 100000 nM
